{"source": "ChEMBL document CHEMBL2396538", "about": "“Synthesis and biological evaluation of a novel series of aryl S,N-ketene acetals as antileishmanial agents” (Bioorg Med Chem Lett, 2013)", "key": {"Leishmania donovani [1]": {"tested_on": "Leishmania donovani", "assay": "Antileishmanial activity against amastigote stage of Leishmania donovani infected in golden hamster assessed as inhibition of parasite multiplication at 50 mg/kg, ip administered 5 days measured on day 7 by Giemsa staining assay relative to control", "assay_type": "functional", "conditions": "for inhibition in vivo at 50 mg/kg: route intraperitoneal", "summary_of_the_method": "(§1)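 Golden hamster L. donovani model; 50 mg/kg given ip for 5 days. Biopsies were taken on day 7 after the last dose, and amastigotes were counted by Giemsa staining. Percent inhibition was derived by comparing infection intensity in treated versus untreated animals and against the initial count in treated animals.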"}, "[2]": {"assay": "(§2) Selectivity index, ratio of CC50 for african green monkey vero cells to IC50 for amastigote stage of Leishmania donovani infected in mouse J774A.1 cells", "assay_type": "functional", "summary_of_the_method": "(§3)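 Selectivity index calculated as CC₅₀ (Vero cells, 72 h MTT) divided by IC₅₀ against intracellular amastigotes in luciferase-reporter J-774A.1 macrophage assay.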"}, "[3]": {"assay": "Cytotoxicity against african green monkey vero cells assessed as cell viability after 72 hrs by MTT assay", "assay_type": "cell-based", "conditions": "chlorocebus sabaeus", "summary_of_the_method": "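Exponentially growing Vero monkey kidney […] incubated with compounds for 72 h; viable cells detected with MTT (Mosmann method); CC₅₀ estimated.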"}, "Leishmania donovani [4]": {"tested_on": "Leishmania donovani", "assay": "Antileishmanial activity against amastigote stage of Leishmania donovani infected in mouse J774A.1 cells assessed as parasite growth inhibition after 72 hrs by luciferase reporter gene assay", "assay_type": "functional, organism-based", "conditions": "J774.A1, 72 h", "summary_of_the_method": "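Mouse macrophage J-774A.1 cells (4 × 10^3/100 µL) were seeded, then infected with luciferase-transfected L. donovani promastigotes (4 × 10^4/100 µL), which transformed into intracellular amastigotes. Compounds at 0.62–40 µM for 72 h in CO₂ incubator. Medium replaced with PBS plus Steady-Glo; luminescence read. Growth inhibition versus untreated controls; IC₅₀ derived.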"}, "Leishmania donovani [5]": {"tested_on": "Leishmania donovani", "assay": "Antileishmanial activity against promastigote stage of Leishmania donovani assessed as parasite growth inhibition at 25 uM after 72 hrs by luciferase reporter gene assay relative to untreated control", "assay_type": "functional", "conditions": "for inhibition of growth at 25 µM: read-out: GI", "summary_of_the_method": "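Luciferase-transfected L. donovani promastigotes (5 × 10^5/100 µL) exposed to compounds for 72 h. Suspension mixed 1:1 with Steady-Glo reagent; luminescence read as relative luminescence units. Inhibition calculated from luciferase activity of treated versus untreated parasites.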"}, "Vero": {"tested_on": "Vero", "assay": "as §2", "assay_type": "functional", "summary_of_the_method": "as §3"}, "Leishmania donovani [6]": {"tested_on": "Leishmania donovani", "assay": "Antileishmanial activity against Leishmania donovani infected in hamster assessed as inhibition of parasite multiplication relative to control", "assay_type": "functional", "summary_of_the_method": "as §1"}, "Syrian golden hamster": {"tested_on": "Syrian golden hamster", "assay": "Toxicity in golden hamster at 50 mg/kg, ip and po administered 5 days measured on day 7", "assay_type": "organism-based, Mesocricetus auratus", "parameters": "dose 50 mg/kg, route oral", "conditions": "in vivo, 120 h"}, "Leishmania donovani [7]": {"tested_on": "Leishmania donovani", "assay": "Antileishmanial activity against amastigote stage of Leishmania donovani infected in golden hamster assessed as inhibition of parasite multiplication at 50 mg/kg, po administered 5 days measured on day 7 by Giemsa staining assay relative to control", "assay_type": "functional", "summary_of_the_method": "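L. donovani-infected hamsters received 50 mg/kg orally for 5 days. Post-treatment biopsy was on day 7 after the last dose, with Giemsa-stained amastigote counts. Percent inhibition came from comparing treated animals with untreated animals and with the treated animals' initial counts.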"}, "[8]": {"assay": "Metabolic stability in hamster liver microsomes at 25 uM by HPLC analysis in absence of NADPH and presence of CYP suicidal inhibitor 1-ABZT", "conditions": "cricetinae"}}, "note": "Activity calls are given as the source filed them. The calls are words filed in the database; no cut-off is given here."}
{"compound": "COc1cc(/C=C/C(=O)/C=C(\\Nc2ccc(Cl)cc2)SC)cc(OC)c1OC", "values": [{"measurement": "inhibition in vivo at 50 mg/kg", "setting": "Leishmania donovani [1]", "result": 21, "unit": "%"}, {"measurement": "Ratio CC50/IC50", "setting": "[2]", "result": 36}, {"measurement": "CC50 at 72 h", "setting": "[3]", "result": 57.9, "unit": "µM"}, {"measurement": "IC50", "setting": "Leishmania donovani [4]", "result": 1.6, "unit": "µM"}, {"measurement": "inhibition of growth at 25 µM", "setting": "Leishmania donovani [5]", "result": 98.7, "unit": "%"}]}
{"compound": "COc1ccc(N/C(=C\\C(=O)/C=C/c2cc(OC)c(OC)c(OC)c2)SC)cc1", "values": [{"measurement": "inhibition in vivo at 50 mg/kg", "setting": "Leishmania donovani [1]", "result": 32, "unit": "%"}, {"measurement": "Ratio CC50/IC50", "setting": "[2]", "result": 69}, {"measurement": "CC50 at 72 h", "setting": "[3]", "result": 184, "unit": "µM"}, {"measurement": "IC50", "setting": "Leishmania donovani [4]", "result": 2.6, "unit": "µM"}, {"measurement": "inhibition of growth at 25 µM", "setting": "Leishmania donovani [5]", "result": 99.1, "unit": "%"}]}
{"compound": "Sodium stibogluconate", "values": [{"measurement": "inhibition", "setting": "Leishmania donovani [1]", "result": 89, "unit": "%"}, {"measurement": "Ratio CC50/IC50", "setting": "Vero", "result": 7}, {"measurement": "growth inhibition (GI)", "setting": "Leishmania donovani [5]", "result": "inactive"}]}
{"compound": "COc1cc(/C=C/C(=O)/C=C(\\Nc2ccc(F)cc2)SC)cc(OC)c1OC", "values": [{"measurement": "inhibition in vivo at 50 mg/kg", "setting": "Leishmania donovani [1]", "result": 72, "unit": "%"}, {"measurement": "Ratio CC50/IC50", "setting": "[2]", "result": 36}, {"measurement": "CC50 at 72 h", "setting": "[3]", "result": 43.4, "unit": "µM"}, {"measurement": "IC50", "setting": "Leishmania donovani [4]", "result": 1.2, "unit": "µM"}, {"measurement": "inhibition of growth at 25 µM", "setting": "Leishmania donovani [5]", "result": 97.9, "unit": "%"}]}
{"compound": "COc1cc(/C=C/C(=O)/C=C(\\NCc2ccccc2)SC)cc(OC)c1OC", "values": [{"measurement": "inhibition", "setting": "Leishmania donovani [1]", "result": "inactive"}, {"measurement": "Ratio CC50/IC50", "setting": "[2]", "result": 36}, {"measurement": "CC50 at 72 h", "setting": "[3]", "result": 71.5, "unit": "µM"}, {"measurement": "IC50", "setting": "Leishmania donovani [4]", "result": 2, "unit": "µM"}, {"measurement": "inhibition of growth at 25 µM", "setting": "Leishmania donovani [5]", "result": 98.6, "unit": "%"}]}
{"compound": "COc1cc(/C=C/C(=O)C=C(SC)SC)cc(OC)c1OC", "values": [{"measurement": "inhibition (INH)", "setting": "Leishmania donovani [6]", "result": 66, "unit": "%"}]}
{"compound": "NC[C@@H]1O[C@H](O[C@H]2[C@@H](O)[C@H](O[C@@H]3[C@@H](O)[C@H](N)C[C@H](N)[C@H]3O[C@H]3O[C@H](CO)[C@@H](O)[C@H](O)[C@H]3N)O[C@@H]2CO)[C@H](N)[C@@H](O)[C@@H]1O", "note": "[PAROMOMYCIN]", "values": [{"measurement": "inhibition in vivo at 50 mg/kg", "setting": "Leishmania donovani [1]", "result": 46, "unit": "%"}, {"measurement": "Ratio CC50/IC50", "setting": "[2]", "result": 2}, {"measurement": "CC50 at 72 h", "setting": "[3]", "result": 86.6, "unit": "µM"}, {"measurement": "IC50", "setting": "Leishmania donovani [4]", "result": 40.3, "unit": "µM"}, {"measurement": "growth inhibition (GI)", "setting": "Leishmania donovani [5]", "result": "inactive"}]}
{"compound": "COc1cc(/C=C/C(=O)/C=C(\\NC2CCCCC2)SC)cc(OC)c1OC", "values": [{"measurement": "Ratio CC50/IC50", "setting": "[2]", "result": 7}, {"measurement": "CC50 at 72 h", "setting": "[3]", "result": 22.7, "unit": "µM"}, {"measurement": "IC50", "setting": "Leishmania donovani [4]", "result": 3.5, "unit": "µM"}, {"measurement": "inhibition of growth at 25 µM", "setting": "Leishmania donovani [5]", "result": 98.9, "unit": "%"}]}
{"compound": "COc1cc(/C=C/C(=O)/C=C(\\Nc2ccccc2)SC)cc(OC)c1OC", "values": [{"measurement": "Activity", "setting": "Syrian golden hamster", "result": "Non-toxic"}, {"measurement": "inhibition in vivo at 50 mg/kg", "setting": "Leishmania donovani [7]", "result": 64, "unit": "%"}, {"measurement": "inhibition in vivo at 50 mg/kg", "setting": "Leishmania donovani [1]", "result": 83, "unit": "%"}, {"measurement": "Ratio CC50/IC50", "setting": "[2]", "result": 31}, {"measurement": "CC50 at 72 h", "setting": "[3]", "result": 64.6, "unit": "µM"}, {"measurement": "IC50", "setting": "Leishmania donovani [4]", "result": 2.1, "unit": "µM"}, {"measurement": "inhibition of growth at 25 µM", "setting": "Leishmania donovani [5]", "result": 96.2, "unit": "%"}, {"measurement": "Stability", "setting": "[8]", "result": "Stable"}]}
